Data set [1] relates to Human immunodeficiency virus 1. The experiment in a line: Antiviral activity against HIV1 in MT4 cells assessed as reduction of virus induced cytopathogenicity by MTT method. Particulars: Human immunodeficiency virus 1, MT4. The format is functional, organism-based. Summed up:
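MT-4 cells infected with wild-type HIV-1; EC50 = concentration giving 50% protection of cells from virus-induced cytopathogenicity, viability read by MTT. Triplicate samples.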

Data set [2] can be described thus: Cytotoxicity against human MT4 cells by MTT method. The format is cell-based. The procedure, abridged: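 Mock-infected MT-4 cells, run in parallel with the antiviral test; CC50 = concentration reducing viability by 50%, read by MTT. Triplicate samples.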
Data set [3] is described as follows: Selectivity index, ratio of CC50 for human MT4 cells to EC50 for HIV1 cells. In kind it is toxicity, cell-based. Particulars: read-out: Ratio CC50/EC50. The procedure, abridged: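 Ratio of CC50 (mock-infected MT-4 viability, MTT) to EC50 (50% protection of MT-4 cells from HIV-1 cytopathogenicity, MTT), both taken from the same parallel cell-based run.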
In data set [4] the target is Human immunodeficiency virus type 1 reverse transcriptase (Human immunodeficiency virus 1, UniProt Q72547). The experiment in a line: Inhibition of HIV1 virion-associated reverse transcriptase.
Data set [5] relates to Human immunodeficiency virus 1. Nature of the data set: Antiviral activity against HIV1 with reverse transcriptase Y181C mutation. The format is functional, organism-based. Summed up:
(§1)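 MT-4 cells infected with the mutant HIV-1 strain; protection from virus-induced cytopathogenicity read by MTT. EC50 is the concentration (µM) giving 50% protection. Cytotoxicity was assayed in parallel on mock-infected MT-4 cells by MTT. Triplicate samples.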

The subject of data set [6] is Human immunodeficiency virus 1. Nature of the data set: Antiviral activity against HIV1 with reverse transcriptase K103R mutation. In kind it is functional, organism-based. The procedure, abridged:
as §1

SMILES strings stand for the structures. Active and inactive are the calls of the source. The rule behind the calls is not given here.

With `O=C1c2ccccc2C(=O)N1CCO/C(=N\c1ccc(Br)cc1)SS/C(=N/c1ccc(Br)cc1)OCCN1C(=O)c2ccccc2C1=O`, the EC50 in data set [1] was 0.01 µM. It took 42 µM to reach half-maximal cytotoxicity in data set [2] (CC50). The selectivity ratio in data set [3] is 4200. Further, half-maximal inhibition in data set [4] (IC50) required 0.74 µM.
On to `Cc1cc(Br)ccc1/N=C(\OCCN1C(=O)c2ccccc2C1=O)SS/C(=N/c1ccc(Br)cc1C)OCCN1C(=O)c2ccccc2C1=O`, for which the figures for the EC50 in data set [1] and in data set [5] were 1.8 µM and 35 µM, respectively. The molecule also returned a CC50 in data set [2] of 80 µM. Also, the selectivity ratio in data set [3] came to 44. Also, the result in data set [6] was inactive.
Turning to `S=C(NCCc1ccccn1)Nc1ccc(Br)cn1` [TROVIRDINE], in data set [3], the selectivity ratio is 3000. The molecule also had an IC50 in data set [4] of 1.06 µM.
As for `O=C1c2ccccc2C(=O)N1CCO/C(=N\c1ccc([N+](=O)[O-])cc1)SS/C(=N/c1ccc([N+](=O)[O-])cc1)OCCN1C(=O)c2ccccc2C1=O`, the figures for the EC50 in data set [1], in data set [5] and in data set [6] were 0.07 µM, 57 µM and 62 µM, respectively. Moreover, the CC50 in data set [2] was more than 100 µM. Besides, in data set [3], the selectivity ratio is more than 1430.

The values are drawn from ChEMBL document CHEMBL1150425, “Parallel one-pot synthesis and structure-activity relationship study of symmetric formimidoester disulfides as a novel class of potent non-nucleoside HIV-1 reverse transcriptase inhibitors” (Bioorg Med Chem, 2008).
